Results as given in PMC2195906 (The Journal of Experimental Medicine, 2001).
“Also recorded” adds a separate entry of the source. Ends that are not written are not given here. * marks the point of attachment. Biotin = O=C1N[C@H]2[C@H](CS[C@H]2CCCCC(=O)*)N1

Experiments:
VDAC = conditions: sucrose or cytochrome c, in vitro; ref 9 44; cited from earlier work
ANT [1] = conditions: ref 8 26 28 40; cited from earlier work
ANT [2] = target: T1, ANT (Rattus norvegicus, UniProt Q05962); test: Planar lipid bilayers, single channel level, Vpr52-96 plus ANT; assay type: biochemical; conditions: +75 mV
T1 sequence (Q05962 1-298): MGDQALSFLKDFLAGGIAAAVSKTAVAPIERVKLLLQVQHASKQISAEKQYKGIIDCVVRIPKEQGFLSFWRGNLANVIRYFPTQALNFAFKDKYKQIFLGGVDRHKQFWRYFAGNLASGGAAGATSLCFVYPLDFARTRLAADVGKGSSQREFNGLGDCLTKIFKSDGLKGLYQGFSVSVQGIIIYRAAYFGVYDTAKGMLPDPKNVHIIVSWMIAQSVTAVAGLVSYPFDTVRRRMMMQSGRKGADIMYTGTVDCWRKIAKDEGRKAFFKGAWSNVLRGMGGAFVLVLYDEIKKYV
Method in brief: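 Rat heart mitochondrial ANT, purified via subtilisin treatment, Triton X-100 solubilization, hydroxyapatite and SP column (0–1 M NaCl). Proteins held 30 min RT with 1 mM CaCl2, 40 μM atractyloside or control electrolyte, mixed with dried lipid (60 μg protein/mg lipid), detergent removed by beads. Tip-dip bilayers, symmetric 100 mM KCl, 2 mM MgCl2, 10 mM Hepes pH 7.4.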

[3] = Binding of FITC–Vpr52-96 to purified mitochondria; set-up: species or system mouse; conditions: 10 min preincubation with inhibitors; Fig. 7 B
ANT proteoliposomes = test: Binding of FITC-labeled Vpr52-96 to ANT proteoliposomes; set-up: species or system rat; conditions: FITC–Vpr52-96 (2 μM in Fig. 2 B); BA 50 μM; Bcl-2 800 nM preincubated (Fig. 8 B)
Method in brief: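 ANT was purified from rat heart mitochondria (Triton X-100 extraction, hydroxyapatite, then cation-exchange with a 0–1 M NaCl gradient) and reconstituted at 0.1 mg/ml into phosphatidylcholine/cardiolipin liposomes, then dialysed overnight at 4°C. Proteoliposomes were exposed 30 min to FITC-peptide in 125 mM sucrose/10 mM Hepes pH 7.4, ultracentrifuged (290,000 g, 45 min, 10°C) and read by flow cytometry. Inhibitors were preincubated and washed out; mean ± SD, n = 3.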

COS cells = test: ΔΨm dissipation in microinjected COS cells; assay type: cell-based; conditions: 1 μM Vpr52-96, 3 h
Method in brief: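 COS cells grown in DMEM Glutamax with Hepes, antibiotics and 10% FCS on a premarked coverslip area (>200 cells per experiment). Cells were injected into the cytoplasm (200 hPa, 0.5 s) with PBS pH 7.2, recombinant human Bcl-2 (residues 1–218; 10 μM in the injection solution) or 2 μM König's polyanion.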

isolated mitochondria = test: Ultrastructure: swelling of isolated mitochondria; assay type: biochemical, mouse; conditions: Fig. 6 C
[4] = system: purified mitochondria, inner membrane; test: Respirometry: NADH-dependent oxygen consumption; assay type: biochemical, mouse; conditions: Bcl-2 0.8 μM pretreated 10 min; other agents added; Fig. 5 A, 6 B
Method in brief: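 Oxygen uptake was recorded by Clark electrode at 37°C (mannitol/KCl/MgCl2/BSA/KH2PO4 medium, pH 7.4) after 2 mM NADH and 1 μM peptide, with rotenone added to test sensitivity; rates are in nmol O2/min/mg protein. For inhibitor tests, mitochondria were pretreated 10 min with 0.8 μM Bcl-2 or 10 μM BA before succinate plus CCCP or NADH. In the kinetics, 15 μM cytochrome c oxidation was followed in parallel, with 100% set by 2.5 mM laurylmaltoside.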

Vpr52-96–ANT interaction = assay type: binding, rat; conditions: native purified ANT; Fig. 8 A; X ± SD, n = 3
[5] = system: purified mitochondria (ΔΨm); test: ΔΨm dissipation in purified mitochondria, effect of inhibitors; assay type: biochemical, mouse
ANT [6] = target: T1, ANT; test: Plasmon resonance; assay type: binding; conditions: plasmon resonance; association and dissociation phase; Fig. 1 A
recombinant VDAC = test: Plasmon resonance: binding to recombinant VDAC; conditions: control experiments, VDAC concentrations up to 10 μM
[7] = target: biotin–Vpr52-96 (synthetic peptide, COOH-terminal moiety of HIV-1 viral protein R) (HIV-1) (UniProt P69726); test: SPR

Bax: proapoptotic Bcl-2 family protein
effect on permeabilization of VDAC-containing liposomes (VDAC): enhanced by Bax
effect on ANT pore formation (ANT [1]): cause ANT (which normally is a strictly specific ADP/ATP antiporter) to form a nonspecific pore
conductance of Vpr52-96–ANT channels in presence of Bax (ANT [2]; Vpr52-96 plus ANT plus Bax 0.4:1:0.3 nM, mean value): 245 ± 2 pS

Bcl-2: recombinant human Bcl-2 (amino acids 1–218)
effect on binding of Vpr52-96 to purified mitochondria [3]: failed to impair the binding of Vpr52-96 to purified mitochondria; also recorded: not affected
effect on permeabilization of VDAC-containing liposomes (VDAC): inhibited by Bcl-2
effect on Vpr binding to ANT proteoliposomes (ANT proteoliposomes): reduced
inhibition of Vpr-induced ΔΨm loss in intact cells (COS cells; 10 μM recombinant human Bcl-2 microinjected): ≥ 95%
cells with ΔΨm reduction, inhibitor-injected (COS cells; Bcl-2-injected (10 μM)): Less than 5%
inhibition of Vpr-induced matrix swelling (isolated mitochondria; Bcl-2 preincubation): ~50%
effect on Vpr52-96-induced matrix swelling (in words) (isolated mitochondria): strongly reduced the Vpr52-96–induced matrix swelling
effect on Vpr-induced NADH-dependent oxygen consumption [4]: inhibited the Vpr-mediated inner MMP to NADH
effect of Bcl-2 proteins on Vpr52-96 binding to soluble ANT (Vpr52-96–ANT interaction): reduces the ANT–Vpr interaction; also recorded: reduced Vpr52-96 binding to soluble; also recorded: inhibits binding of Vpr52-96 to ANT
effect on formation of Vpr52-96–induced channels in ANT-containing lipid bilayers (ANT [2]; Vpr52-96 plus ANT plus Bcl-2 0.4:1:1 nM, Fig. 8 C): suppresses channel formation by the ANT–Vpr complex; also recorded: abolished the formation of Vpr52-96–induced channels
inhibition of Vpr-induced ΔΨm loss in purified mitochondria ([5]; Bcl-2 preincubation (0.8 μM), Fig. 6 D, E): ~70%
protection against Vpr-induced inner MMP (in words) ([5]; purified mitochondria, Fig. 6 B–E): protect mitochondria against Vpr-induced MMP

Vpr52-96[R73A,80A] (Biotin-DTWAGVEAIIRILQQLLFIHFAIGCRHSAIGVTRQRRARNGASRS)
sensorgram: increase of binding as a function of time (ANT [6]): Only the sensorgram of the interaction with Vpr52-96 exhibits an increase of binding
specific binding to VDAC (recombinant VDAC): without any difference between Vpr52-96 and Vpr52-96[R73A, 80A] and without detectable saturation

adenine nucleotide translocator (ANT) purified from rat heart mitochondria (from UniProt Q05962 1-298) (natural protein)
Kd [7]: 9.7 nM
